Compound activity (PubChem)
SKKanGAS inh – SKKanGAS growth inhibition; S. pyogenes SKKanGAS, kanamycin growth, BacTiter-Glo, 6 h; inhibition, % at 7.5 µM; 300,000 compounds, 1.3% hits;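 active = mean replicate score, as percent of positive control median, at least 50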;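 also: strain carries kanamycin resistance gene driven by streptokinase promoter and grows in 40 µg/ml kanamycin; loss of luminescence reflects streptokinase promoter inhibition or plain growth inhibition; 0% = median of DMSO wells and 100% = positive control at its reference dose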
Beta apoptosis – beta cell apoptosis inhibition. protection from apoptosis, % (concentration not given with the values). INS-1E cytokine-induced death, ATP luminescence, 48 h; percent of positive-control rescue, neutral wells zero. 300,000 compounds, 0.8% hits;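 active = Every replicate reaches about 75%, or at least half do and their mean reaches it too, limit read from the data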;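 also: 0% = cytokine-treated negative control wells and 100% = positive control rescue; higher means more ATP so stronger rescue from cytokine killing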
L major viab – inhibitors of Leishmania major promastigote growth; Leishmania major promastigotes, resazurin fluorescence viability; inhibition, % at 10 µM; 200,000 compounds, 9% hits; in the data active = inhibition above about 50%;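 also: promastigotes grown with compound for 44 hours at 28 °C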
Mdm2 MdmX PPI – inhibitors of human Mdm2/MdmX interaction; O15151+Q00987; SaOS-2 split-luciferase Mdm2/MdmX complementation, luminescence; inhibition, % at 8 µM; 330,000 compounds, 3% hits; AID 485346;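 active = inhibition of at least 50% at 8 µM in the primary screen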
CSC inhib – blocks cancer stem cells. cancer stem cell-like cells viability, luminescence. inhibition, % at 7.5 µM. 300,000 compounds, 1.1% hits. AID 2717; in the data active = inhibition above about 75%; tested in HMLE shEcad cells
T cruzi repl – blocks replication of Trypanosoma cruzi; inhibition, % (test concentration not listed); 300,000 compounds, 1.4% hits; T. cruzi beta-gal in NIH3T3, luminescence, 90 h;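 active = mean inhibition across valid replicates above about 55%, limit read from the data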;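 also: signal also drops with host cell toxicity which is not excluded here; 0% = plate median of DMSO wells and 100% = zero luminescence signal; higher percent means less beta-gal luminescence so fewer parasites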
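System: Mouse NIH/3T3 fibroblasts infected with β-gal-expressing T. cruzi Tulahuen C4 | Quantity: NIH/3T3 cells, 5,000 per well | Reagent: 5000 reporter trypomastigotes per well | Dosing: Compound pinned at 50 nL/well, DMSO | Schedule: 3 h host attachment, then at least 90 h co-culture | Detection: GalScreen luminescence, 60 min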
The depositor's hits bear a star; u = inconclusive; x = no result shown. This is a sample that favours compounds with a hit; in the whole collection about 9.4% have one here.

SMILES	SKKanGAS inh	Beta apoptosis	L major viab	Mdm2 MdmX PPI	CSC inhib	T cruzi repl
Nc1ccccc1NC1CCCCC1	x	x	53.7*	x	x	x
Cc1cc(NC(=O)CSc2nc(C)c(C)n2CC(C)C)no1	x	-2.2	x	-12.0	-14.7	x
CN1CCN(CC(O)COC(c2ccccc2)c2ccccc2)CC1 (stereo not given)	-5.6	-2.1	-1.0	-9.2	x	60.8*
CC(C)(C)c1ccc(S(=O)(=O)NCc2ccccn2)cc1	0.3	x	x	7.8	-8.2	-16.2
COc1ccc(C(=O)Nc2ccc(S(=O)(=O)N3CCCCC3)cc2)cc1OC	4.0	3.4	67.2*	23.9	3.8	10.5
Cn1nc(-c2ccc(Cl)cc2)c2cc(C(=O)NCCCN3CCOCC3)sc21	-2.8	12.1	45.9	16.7	79.5*	-1.2
COc1ccc(C(=O)NNC(=O)OC(C)(C)C)cc1	-3.2	-5.2	x	-53.5	14.7	-3.7
CN1C(CC(=O)c2ccccc2)CCCC1CC(O)c1ccccc1 (stereo not given)	4.1	-3.4	89.7*	-14.8	-9.3	18.9
CCN1C(=O)C(C)S/C1=N\S(=O)(=O)c1ccc(F)cc1 (stereo not given)	-3.0	-5.6	-3.5	-3.0	1.2	0.5
CC(C)CN(C(=O)c1ccc([N+](=O)[O-])s1)c1c(N)n(Cc2ccccc2)c(=O)[nH]c1=O	6.8	1.3	x	16.3	-1.4	63.5*
Cc1ccc(NC(=O)c2ccc3c(=O)n4c(nc3c2)CCC4)cc1S(=O)(=O)N(C)C	x	x	x	4.6	x	x
Cc1ccc(OCCNC(=O)c2ccc(NC(=O)CC3SC(N4CCCC4)=NC3=O)cc2)cc1 (stereo not given)	1.4	-0.3	x	18.3	-4.7	-4.0
CC(/C=C1\SC(=O)N(CC(=O)Nc2cccc(O)c2)C1=O)=C\c1ccccc1	36.3	-2.8	20.5	-8.7	117.0*	-5.7
O=C(C(Cc1ccccc1)n1cccc1)N1CCN(c2ccccc2)CC1 (stereo not given)	1.3	-0.9	9.3	-34.6	-11.7	13.1
Nc1nc2ncc(CNc3ccc(C(=O)N[C@@H](CCC(=O)O)C(=O)O)cc3)nc2c(=O)[nH]1	-0.2	x	x	21.2	13.5	-7.3
CCN(CC)CCNC(=O)CCc1nnc2ccc(N3CCC(C)CC3)nn12	-4.7	-7.0	x	-25.0	-4.5	-5.5
C=CCN1C(=O)CSc2ccc(C(=O)NCc3cccs3)cc21	10.2	3.2	15.7	13.9	6.8	-0.6
COc1ccc(NC(=O)C2CCN(S(=O)(=O)c3cccc4nonc34)CC2)c(OC)c1	-1.8	-0.6	x	23.6	-16.5	13.5
COc1ccc(-c2csc(NC(=O)COc3ccc(N(C)S(=O)(=O)c4ccc(C)cc4)cc3)n2)cc1	15.4	2.1	95.2*	14.3	3.1	51.2
CC(=O)Nc1sc(NC(=O)c2ccc(Cl)cc2)nc1-c1cccs1	7.8	-5.8	-1.3	20.8	-6.2	7.0
CCCc1nc([N+](=O)[O-])c(S(=O)(=O)c2ccccc2)n1CC(C)C	2.9	-27.6	95.3*	37.9	23.0	-84.2
COc1cccc(NC(=O)CN(C)C(=O)c2cc(-c3ccccc3)nc3ccccc23)c1	-4.3	-0.2	x	18.1	-20.4	1.0
O=c1c2c([nH]c3ccccc13)CCCCCC2	-1.1	6.4	63.6*	-16.2	-3.9	30.8
COc1ccccc1C1(CC(=O)Nc2nccs2)CCOC(C(C)C)C1 (stereo not given)	0.2	2.6	84.9*	16.0	-9.9	5.8
CC12C(=O)N(c3ccc(OC(=O)c4ccco4)cc3)C(=O)C1C1c3ccccc3C2c2ccccc21 (stereo not given)	19.7	-14.3	57.8*	28.1	-1.1	6.7
SMILES	SKKanGAS inh	Beta apoptosis	L major viab	Mdm2 MdmX PPI	CSC inhib	T cruzi repl
CCc1nc2c3cnn(-c4cc(Cl)ccc4C)c3ncn2n1	53.1*	3.4	-4.1	12.4	-12.7	-3.2
O=S1(=O)[C@H]2C[C@H](CO)O[C@@]2(CO)CN1Cc1ccc(-c2cccc(Cl)c2)cc1	x	x	x	4.7	x	x
O=C(CCC(=O)c1cccs1)NCC(=O)Nc1ccc(F)c(F)c1F	5.7	-4.8	-2.0	1.3	-1.6	-12.4
COc1ccccc1N(CC(=O)NCc1ccco1)S(=O)(=O)c1ccc(C)cc1	-3.4	-3.4	x	19.9	-38.0	4.6
CCn1cc(/C=C/c2cc[n+](C)cc2)c2ccccc21	-5.0	85.2*	x	x	12.3	54.7*
COc1cc(OC)cc(C(=O)N[C@H](C(=O)Nc2nc3c(s2)CCCC3)C(C)C)c1	19.2	-5.1	89.7*	34.2	3.0	10.2
COc1ccc(NC(=O)CSc2nnc(Cc3ccccc3)c(=O)n2N)cc1OC	-4.3	x	x	21.5	-7.7	-8.3
CC1CCN(CCCn2c(SCC(=O)Nc3ccccc3Cl)nc3ccccc3c2=O)CC1	4.4	-6.1	64.6*	32.0	-4.8	34.9
CC[C@]12c3[nH]c4cc(CCC(=O)N(C)C)ccc4c3CCN1C(=O)[C@@H](CC(=O)NCCc1ccccn1)C[C@@H]2C(=O)N1CCN(C(=O)C2CC2)CC1	x	x	x	21.7	x	x
CC(C)(C)NC(=O)NCC1CCCC1NC(=O)NC(C)(C)C (stereo not given)	-2.8	-7.5	x	-39.5	-3.8	-6.9
COC(=O)c1ccc(COC(=O)c2ccc(CO)cc2)o1	-6.7	-0.2	65.3*	9.3	-8.7	-19.6
Cc1c(NC(=O)c2ccc(N(Cc3ccccc3)S(C)(=O)=O)cc2)c(=O)n(-c2ccccc2)n1C	-3.0	-0.1	-3.7	16.1	0.9	9.0
CN(Cc1ccccc1)C(=O)C1CCN(Cc2ccc(F)cc2)CC1	-3.2	-4.9	89.4*	-13.9	42.6	-2.3
Cc1cc(S(=O)(=O)/N=C(\N)c2ccc(C(N)=O)cc2)cc(C)c1F	-9.8	-3.9	x	-18.5	-3.9	-11.5
COc1ccc(NS(=O)(=O)c2cccc(C(=O)NNC(=O)CN3C(=O)NC(C)(C)C3=O)c2)cc1	1.4	-3.1	x	0.6	x	-10.9
Cc1ccc(Cl)c(OCC(=O)Nc2ccccc2N2CCCCC2)c1	u	x	x	16.7	-14.5	30.8
Fc1ccc2cnc(-c3ccccc3)c(-c3cccc(C(F)(F)F)c3)c2c1	x	-5.2	x	-6.6	24.9	x
Cc1c(Cl)cccc1NC(=S)NCCCN(C)C	2.9	-6.6	81.9*	7.3	1.3	45.3
Cc1cccc(C)c1NC(=O)CN1C(=O)S/C(=C\c2cccn2-c2cccc(C(=O)O)c2)C1=O	13.1	-1.7	-12.5	17.6	1.8	-1.3
CCn1c(SCc2ccccc2)nc2c1c(=O)[nH]c(=O)n2C	8.8	-0.7	x	24.3	-13.7	-16.3
COc1ccc(S(=O)(=O)NCC2CCCN(Cc3ccc(OC)cc3F)C2)cc1 (stereo not given)	81.7*	-1.1	x	3.8	-11.5	0.9
CC1CCCN(CC(O)COc2ccc(Cl)cc2)C1 (stereo not given)	-0.2	4.0	91.2*	12.8	37.3	28.9
O=C(NC1CCCCC1)c1ccc(S(=O)(=O)c2ccccc2)cc1	-1.9	1.0	16.1	10.1	-4.2	-25.6
